Measured values: ChEMBL document CHEMBL1153731, “Methicillin-resistant Staphylococcus aureus (MRSA)-active metabolites from Platanus occidentalis (American Sycamore)” (J Nat Prod, 2009)
Converted amounts (≈) assume the structure as drawn. The source made the active and inactive calls. The rule behind the calls is not given here.

Columns and labels:
[1] = tested on: Mycobacterium intracellulare; experiment: Antibacterial activity against Mycobacterium intracellular at 100 ug/ml by NCCLS method; type: functional, organism-based
Cryptococcus neoformans = experiment: Antifungal activity against Cryptococcus neoformans at 100 ug/ml by NCCLS method; type: functional, organism-based
Vero = experiment: Cytotoxicity against african green monkey Vero cells up to 100 ug/ml; type: cell-based; details: chlorocebus sabaeus
Escherichia coli = experiment: Antibacterial activity against Escherichia coli at 100 ug/ml by NCCLS method; type: functional, organism-based
Pseudomonas aeruginosa = experiment: Antibacterial activity against Pseudomonas aeruginosa at 100 ug/ml by NCCLS method; type: functional, organism-based
Aspergillus fumigatus = experiment: Antifungal activity against Aspergillus fumigatus at 100 ug/ml by NCCLS method; type: functional, organism-based
Candida albicans = experiment: Antifungal activity against Candida albicans at 100 ug/ml by NCCLS method; type: functional, organism-based
Staphylococcus aureus [2] = experiment: Antibacterial activity against methicillin-resistant Staphylococcus aureus by NCCLS method; type: functional, organism-based
Procedure, shortened: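 MRSA tested in vitro by CLSI (formerly NCCLS) broth microdilution. Samples were diluted in 0.9% saline and run in duplicate in 96-well microplates. Cell suspension was added to reach the target inoculum, with media and solvent controls included. IC50 was taken from percent growth plotted against concentration. MIC was the lowest concentration with no detectable growth; MBC was the lowest concentration that killed the organism.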

Staphylococcus aureus [3] = experiment: Antibacterial activity against Staphylococcus aureus by NCCLS method; type: functional, organism-based
Procedure, shortened: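 Microdilution per CLSI (formerly NCCLS). Samples run in duplicate, diluted in 0.9% saline in 96-well plates, then microbial suspensions added to reach the target inocula. Media and solvent controls in every assay. IC50 read from a plot of percent growth against concentration. MIC taken as the lowest concentration with no detectable growth; MBC as the lowest concentration that kills the organism.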

Staphylococcus aureus [4] = experiment: Antibacterial activity against Staphylococcus aureus infected in CD1 mouse thigh muscle assessed as reduction in colony forming unit at 3.0 mg/kg, ip administered 2 hrs after infection measured after 48 hrs; type: functional, Muscle tissue; details: route intraperitoneal
Procedure, shortened: (§1)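 Neutropenic thigh infection in CD-1 mice. Neutropenia induced by cyclophosphamide 100 mg/kg ip on days -4 and -1. Each rear thigh inoculated im with MRSA, 1.5 × 10⁶ cfu in 50 μL. n = 2 mice per group, each thigh a data point. Compound given ip starting 2 h post-inoculation; saline and vancomycin controls. Sacrifice at 48 h; thighs weighed, homogenized in 5.0 mL saline, plated for cfu/g tissue.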

Staphylococcus aureus [5] = experiment: Antibacterial activity against Staphylococcus aureus infected in CD1 mouse thigh muscle assessed as reduction in colony forming unit at 15 mg/kg, ip administered 2 hrs after infection measured after 48 hrs relative to control; type: functional, Muscle tissue; parameters: scale not given: the % may be the effect or the level left; details: route intraperitoneal; procedure, shortened: as §1
Mus musculus = experiment: Toxicity in CD1 mouse up to 20 mg/kg, ip after 2 days; type: organism-based; parameters: dose 20 mg/kg, route intraperitoneal; details: in vivo, 48 h
Procedure, shortened: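 Preliminary tolerance study: CD-1 mice dosed ip daily for 2 days at up to 20 mg/kg and watched for untoward effects.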

Staphylococcus aureus [6] = experiment: Antibacterial activity against Staphylococcus aureus infected in CD1 mouse thigh muscle assessed as reduction in colony formation unit at 3.0 mg/kg, ip administered 2 hrs after infection measured after 48 hrs relative to control; type: functional, Muscle tissue; parameters: scale not given: the % may be the effect or the level left; details: route intraperitoneal; procedure, shortened: as §1
Staphylococcus aureus [7] = experiment: Antibacterial activity against Staphylococcus aureus infected in CD1 mouse thigh muscle assessed as reduction in colony forming unit at 15 mg/kg, ip administered 2 hrs after infection measured after 48 hrs; type: functional, Muscle tissue; details: route intraperitoneal; procedure, shortened: as §1
Staphylococcus aureus [8] = experiment: Antibacterial activity against methicillin-resistant Staphylococcus aureus at 100 ug/ml by NCCLS method; type: functional, organism-based

SMILES: C[C@@H]1O[C@@H](Oc2c(-c3ccc(O)cc3)oc3cc(O)cc(O)c3c2=O)[C@H](OC(=O)/C=C\c2ccc(O)cc2)[C@H](OC(=O)/C=C/c2ccc(O)cc2)[C@H]1O
- Activity [1]: inactive
- Activity (Cryptococcus neoformans): inactive
- Activity (Vero): Non-toxic
- Activity (Escherichia coli): inactive
- Activity (Pseudomonas aeruginosa): inactive
- Activity (Aspergillus fumigatus): inactive
- Activity (Candida albicans): inactive
- IC50 (Staphylococcus aureus [2]): 0.7 µg/mL (≈ 0.966 µM)
- MIC (Staphylococcus aureus [2]): 1.3 µg/mL (≈ 1.79 µM)
- IC50 (Staphylococcus aureus [3]): 1.4 µg/mL (≈ 1.93 µM)
- MIC (Staphylococcus aureus [3]): 3.8 µg/mL (≈ 5.24 µM)

SMILES: C[C@@H]1O[C@@H](Oc2c(-c3ccc(O)cc3)oc3cc(O)cc(O)c3c2=O)[C@H](OC(=O)/C=C/c2ccc(O)cc2)[C@H](OC(=O)/C=C/c2ccc(O)cc2)[C@H]1O
- Activity [1]: inactive
- Activity (Staphylococcus aureus [4]): 2.6 ×10⁷ /g
- Activity (Cryptococcus neoformans): inactive
- Activity (Staphylococcus aureus [5]): 78%
- Activity (Vero): Non-toxic
- Activity (Escherichia coli): inactive
- Activity (Mus musculus): Non-toxic
- Activity (Pseudomonas aeruginosa): inactive
- Activity (Aspergillus fumigatus): inactive
- Activity (Staphylococcus aureus [6]): 67%
- Activity (Candida albicans): inactive
- IC50 (Staphylococcus aureus [2]): 2 µg/mL (≈ 2.76 µM)
- MIC (Staphylococcus aureus [2]): 10 µg/mL (≈ 13.8 µM)
- Activity (Staphylococcus aureus [7]): 1.8 ×10⁷ /g
- IC50 (Staphylococcus aureus [3]): 3.7 µg/mL (≈ 5.11 µM)
- MIC (Staphylococcus aureus [3]): 13.3 µg/mL (≈ 18.4 µM)

SMILES: CCN1CCN(C(=O)N[C@@H](C(=O)N[C@@H]2C(=O)N3[C@@H]2SC(C)(C)[C@@H]3C(=O)O)c2ccccc2)C(=O)C1=O [PIPERACILLIN]
- IC50 (Staphylococcus aureus [8]): Not Active
- MIC (Staphylococcus aureus [8]): inactive

SMILES: Cc1onc(-c2ccccc2Cl)c1C(=O)N[C@@H]1C(=O)N2[C@@H]1SC(C)(C)[C@@H]2C(=O)O [CLOXACILLIN]
- IC50 (Staphylococcus aureus [2]): 8.9 µg/mL (≈ 20.4 µM)

SMILES: O=C(O)c1cn(C2CC2)c2cc(N3CCNCC3)c(F)cc2c1=O [CIPROFLOXACIN]
- MIC (Staphylococcus aureus [2]): 0.3 µg/mL (≈ 0.905 µM)
- MIC (Staphylococcus aureus [3]): 0.4 µg/mL (≈ 1.21 µM)

SMILES: C[C@@H]1O[C@@H](Oc2c(-c3ccc(O)cc3)oc3cc(O)cc(O)c3c2=O)[C@H](OC(=O)/C=C/c2ccc(O)cc2)[C@H](OC(=O)/C=C\c2ccc(O)cc2)[C@H]1O
- Activity [1]: inactive
- Activity (Cryptococcus neoformans): inactive
- Activity (Vero): Non-toxic
- Activity (Escherichia coli): inactive
- Activity (Pseudomonas aeruginosa): inactive
- Activity (Aspergillus fumigatus): inactive
- Activity (Candida albicans): inactive
- IC50 (Staphylococcus aureus [2]): 0.8 µg/mL (≈ 1.1 µM)
- MIC (Staphylococcus aureus [2]): 1.7 µg/mL (≈ 2.35 µM)
- IC50 (Staphylococcus aureus [3]): 1.6 µg/mL (≈ 2.21 µM)
- MIC (Staphylococcus aureus [3]): 5.8 µg/mL (≈ 8 µM)

SMILES: COc1cccc(OC)c1C(=O)N[C@@H]1C(=O)N2[C@@H]1SC(C)(C)[C@@H]2C(=O)O [METHICILLIN]
- IC50 (Staphylococcus aureus [8]): Not Active
- MIC (Staphylococcus aureus [8]): inactive
- IC50 (Staphylococcus aureus [3]): 0.4 µg/mL (≈ 1.05 µM)
- MIC (Staphylococcus aureus [3]): 2.5 µg/mL (≈ 6.57 µM)
